This is an account of results in PubChem BioAssay.

SMILES strings stand for the structures. Unmarked numbers belong to inactive results. Records with an inconclusive call do not appear. Activity calls are given as the source filed them.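 How the source made its calls, unless noted: active means cell viability at or below a set limit in both duplicate runs, the limit being the all-compound median minus 4 SD (cut at about 23% in these data, passing the limit was not always enough); inconclusive means no clear call, values can overlap the other calls; inactive means the rest.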

A short description of assay [1]: OD615 S. cerevisiae growth inhibition, permissive medium, pilot counter-assay, permissive growth control for S. cerevisiae lifespan shortening project (AID 705;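 active means growth inhibition above 25% in both replicates, a cutoff set 3 SD above the mean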). To be noted: OD615, 24 h, at 10 µM, hits give high values. Put shortly: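 System: S. cerevisiae with engineered DeaD lifespan system / Measured by: absorbance (optical density) at 615 nm / Read-out: reduction in yeast growth (OD615) / Times: 4 h cell pre-growth, 24 h exposure at 30 °C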

A short description of assay [2]: Restrictive medium S. cerevisiae growth inhibition, OD615, pilot screen of yeast lifespan reduction project, restrictive growth control (AID 706;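 active means growth inhibition above a set limit, 3 SD over mean compound inhibition, in both replicates, cut at about 43% in these data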;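 further: modified DeaD lifespan yeast strain shifted to restrictive glucose medium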). To be noted: OD615, 48 h, at 10 µM, hits give high values. Put shortly:
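System: Engineered S. cerevisiae DeaD strain | Buffer or medium: Glucose-based CSMM-D restrictive medium | Schedule: 4 h pre-incubation, 48 h exposure at 30 °C | Technique: Optical density at 615 nm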

The nature of assay [3]: viability gain of MRP-1-high H69AR cells under doxorubicin, pilot screen, MRP-1 activator project, CellTiter-Glo, duplicate (AID 807;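 active means viability increase at or above a cutoff of the median across tested compounds plus 3 SD, cut at about 8.5% in these data, passing the limit was not always enough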;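 further: compound pretreatment 18-22 h then 72 h combined with doxorubicin; 0% = doxorubicin alone and 100% = vehicle without doxorubicin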). The following applies: H69AR viability with doxorubicin, CellTiter-Glo luminescence; at 10 µM; hits give high values.
Assay [4] is described as follows: growth suppression of beta-catenin knockout HCT116, pilot screen, human colon tumor cells (AID 823).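 Further: 0% = wells killed by 20 µM Hyamine and 100% = untreated DMSO cell wells.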 The following applies: CellTiter-Glo, 60 h, at 10 µM, hits give low values. In general terms: ATP-based viability assays read luminescence as a measure of living cells.
Assay [5] can be described thus: growth suppression of PTEN-deleted HCT116, pilot screen, cell-based, HCT116 clonal line, CellTiter-Glo (AID 824;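 active means viability at or below 27.92% in each of two runs, the all-compound median minus 4 SD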;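 further: 0% = 20 µM Hyamine control and 100% = vehicle cell control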). The following applies: 60 h, at 10 µM, hits give low values.
Assay [6] can be described thus: inhibitors of the yeast RAM network, pilot screen, dse1pr::URA3 reporter, 5-FOA selection (AID 869;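 active means inhibition over a set limit, the all-compound mean plus 3 SD, in both replicate runs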;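 further: 0% = DMSO wells with no growth and 100% = 10 µM 1-NA-PP1 with full growth; RAM network block rescues cells from 5-FOA so hits raise OD615 growth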). To be noted: S. cerevisiae dse1pr::URA3 5-FOA growth, OD615, 2 d; at 10 µM; hits give high values; strain carries analog-sensitive mutant Cbk1 kinase.
Assay [7] can be described thus: RAM signaling pathway blockade in yeast – S. cerevisiae, Pdr1DBD-CYC8 efflux-inhibited sensitized strain, primary screen (AID 1298;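 active means RAM network inhibition above 8.4% in each of two replicates, 3 SD over the compound average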;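 further: 0% = DMSO untreated cells without growth and 100% = 10 µM 1-NA-PP1 full growth; higher means more yeast growth rescued from 5-FOA killing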). To be noted: S. cerevisiae cbk1-as DSE1-URA3 strain, 5-FOA growth OD615, 2 d; at 50 µM; hits give high values.

In general, viability refers to a read-out of living cells in per cent, often relative to untreated cells. As usually defined, the inhibition is the relative decrease from the control value, in per cent. As to `CN(Cc1ccccc1)C(=O)CCn1c(=O)oc2ccccc21`, the values for the growth inhibition in assay [1] and in assay [2] were 2.31% and -0.265%, respectively. For the same compound, the viability increase in assay [3] was -1.33%. Besides, the viability in assay [4] was 101%; in assay [5], 99.2%. Also, the inhibition in assay [6] was 1.41%. In assay [7], the RAM network inhibition was 1.99%.

In the case of `CC(=O)c1cccc(NC(=O)c2cc(C)no2)c1`, the values for the growth inhibition in assay [1] and in assay [2] were -4.53% and -12.4%, respectively. The viability increase in assay [3] is -1.41%. Besides, the viability is 98.9% in assay [4] and 92.5% in assay [5]. The inhibition in assay [6] was 1.26%. Also, the RAM network inhibition in assay [7] was -1.99%.

Turning to `CCOc1ccc(-c2cc(CCCC(=O)NCc3cccnc3)no2)cc1`, the growth inhibition in assay [1] is 0.205%; in assay [2], 12.9%. In assay [3], the viability increase was -3.69%. The results for the viability in assay [4] and in assay [5] were 82.2% and 92.9%, respectively. In addition, the inhibition in assay [6] is 0.54%. Further, the RAM network inhibition in assay [7] is 2.74%.

With `COc1ccc(Nc2ccc3c(c2)=NC2(CCCCC2)[N+]=3[O-])cc1`, the growth inhibition in assay [1] is -9.92%; in assay [2], -11.8%. Besides, in assay [3], the viability increase was -8.28%. Moreover, the viability was 2.19% (active) in assay [4] and 1.61% (active) in assay [5]. Moreover, in assay [6], the inhibition was 4.35%. Moreover, in assay [7], the RAM network inhibition is 6.69%.

Take `COc1ccc(C2C=C(c3ccccc3)Nc3nnnn32)cc1` (stereo unspecified): the growth inhibition is -5.09% in assay [1] and 5.53% in assay [2]. In assay [3], the viability increase is 0.19%. Also, the viability in assay [4] is 95.3%; in assay [5], 90.3%. The inhibition in assay [6] is 0.855%. In assay [7], the RAM network inhibition is 5.93%.

In the case of `COc1cc2c(C(=O)NCc3ccccn3)cn(C)c(=O)c2cc1OC`, the results for the growth inhibition in assay [1] and in assay [2] were -8.38% and -2.63%, respectively. Also, in assay [3], the viability increase was -1.1%. Also, the viability in assay [4] was 102%; in assay [5], 95.3%. Also, the inhibition in assay [6] is 1.86%. Also, in assay [7], the RAM network inhibition was 1.07%.

Regarding `Cc1nc2sc(C(c3ccco3)N3CCN(c4ccc(F)cc4)CC3)c(O)n2n1` (stereo unspecified), the growth inhibition in assay [1] is 0.055%; in assay [2], -7.21%. Moreover, the viability increase in assay [3] is -0.62%. Besides, the figures for the viability in assay [4] and in assay [5] were 107% and 99.9%, respectively. The inhibition in assay [6] is 1.52%. Besides, the RAM network inhibition in assay [7] is 3.54%.

`O=C(NCCc1ccc(S(=O)(=O)N2CCCC2)cc1)c1cccs1`: the figures for the growth inhibition in assay [1] and in assay [2] were 2.67% and 7.14%, respectively. Besides, in assay [3], the viability increase was -1.73%. The viability in assay [4] was 93.4%; in assay [5] it was 90.2%. Moreover, the inhibition in assay [6] was 0.545%. Further, in assay [7], the RAM network inhibition is 6.32%.

For the compound `O=C(Nc1ccccc1C(=O)N1CCOCC1)c1ccco1`, the results for the growth inhibition in assay [1] and in assay [2] were -6.66% and -11.1%, respectively. Also, the viability increase in assay [3] was -0.74%. Also, the figures for the viability in assay [4] and in assay [5] were 101% and 105%, respectively. Besides, the inhibition in assay [6] was 0.27%. The RAM network inhibition in assay [7] is 2.67%.

On to `CN(CC1CCCO1)S(=O)(=O)c1ccc(C(=O)Nc2nc(-c3ccccn3)cs2)cc1` (stereo unspecified), for which the growth inhibition in assay [1] is -14.2%; in assay [2] it was -14.7%. Further, the viability increase in assay [3] is -5.46%. Moreover, the viability was 18.5% (active) in assay [4] and 23.1% (active) in assay [5]. Besides, the inhibition in assay [6] was 2.57%. Further, the RAM network inhibition in assay [7] was 2.63%.

Turning to `CC(=O)C1=C(C)NC(SCC(=O)c2ccccc2)=C(C#N)C1c1ccco1` (stereo unspecified), the figures for the growth inhibition in assay [1] and in assay [2] were -3.25% and 21.2%, respectively. For the same compound, the viability increase in assay [3] was -6.35%. For the same compound, the results for the viability in assay [4] and in assay [5] were 55% and 56%, respectively. Further, the inhibition in assay [6] was 1.5%. In addition, in assay [7], the RAM network inhibition was 3.37%.

In the case of `COc1ccc(OC)c(N(CC(=O)NCCSc2ccccc2)S(C)(=O)=O)c1`, the figures for the growth inhibition in assay [1] and in assay [2] were -4.86% and -9.71%, respectively. The viability increase in assay [3] was -3.1%. For the same compound, the values for the viability in assay [4] and in assay [5] were 96.9% and 95.5%, respectively. Moreover, the inhibition in assay [6] is 0.23%. Further, the RAM network inhibition in assay [7] was 4.35%.

For the compound `CCN1C(=O)c2ccccc2S(=O)c2ccc(C(=O)N3CCCC3)cc21` (stereo unspecified), the growth inhibition in assay [1] was -3.58%; in assay [2], 3.54%. The viability increase in assay [3] was -1.58%. Further, the viability is 93.3% in assay [4] and 88.9% in assay [5]. Also, the inhibition in assay [6] was 1.16%. The RAM network inhibition in assay [7] was -1.72%.

Take `CCn1cc(C(=O)NCCCN2CCC(C)CC2)c2cc(OC)c(OC)cc2c1=O`: the growth inhibition in assay [1] was -7.74%; in assay [2] it was 6.7%. Further, the viability increase in assay [3] was -3.47%. In addition, the viability is 99.3% in assay [4] and 92% in assay [5]. Also, the inhibition in assay [6] is 1.77%. The RAM network inhibition in assay [7] is 1.99%.

Regarding `CCOC(=O)C1=C(N)OC2=C(C(=O)CCC2)C1c1ccccc1OCC` (stereo unspecified), the growth inhibition in assay [1] is -3.85%; in assay [2], -4.66%. The viability increase in assay [3] is -0.08%. In addition, the viability in assay [4] was 100%; in assay [5], 103%. Also, the inhibition in assay [6] was 1.05%. Besides, in assay [7], the RAM network inhibition was 8.68%.

For the compound `CCCC(=O)NCCCc1nc2ccccc2n1CCC`, the results for the growth inhibition in assay [1] and in assay [2] were -2.54% and -20.1%, respectively. The viability increase in assay [3] was -1.65%. In addition, the viability in assay [4] is 102%; in assay [5], 95.1%. For the same compound, in assay [6], the inhibition is 1.56%. In assay [7], the RAM network inhibition was 3.21%.

In the case of `Cc1cccc(Nc2ncnc3nc[nH]c23)c1C`, the growth inhibition was -10.5% in assay [1] and -8.69% in assay [2]. The viability increase in assay [3] is -1.75%. Besides, the viability in assay [4] and in assay [5] was 103% throughout. Besides, the inhibition in assay [6] is 2.98%. In assay [7], the RAM network inhibition is 4.52%.

On to `Cn1c(NC(=O)Cc2ccc(F)cc2)cc(=O)n(C)c1=O`, for which the growth inhibition was -5.41% in assay [1] and -2.77% in assay [2]. The viability increase in assay [3] was 3.42%. Moreover, the viability in assay [4] was 109%; in assay [5] it was 95.4%. In assay [6], the inhibition was 1.83%. The RAM network inhibition in assay [7] was 0.62%.
